Tests used:
N2a [1] = assay: Cytotoxicity against mouse Neuro2a cells assessed as cell viability after 72 hrs by MTT assay; format: ADME, cell-based
[2] = target: Peptidyl-prolyl cis-trans isomerase F, mitochondrial (Mus musculus) (UniProt Q99KR7); assay: (§1) Inhibition of Cyclophilin D in mouse HT22 cells assessed as neuroprotective activity against amyloid beta (1 to 42) induced impairment of ATP production by measuring assessed as recovery of ATP production at 5 uM pretreated for 10 mins followed by amyloid beta (1 to 42) stimulation measured after 7 hrs by luciferase based assay relative to control; format: cell-based; design: scale not given: the % may be the effect or the level left
Method in brief: (§2)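 HT-22 cells, 10,000 per well, seeded one day before. Cells pretreated 10 min at 37 °C with compound, then Aβ1-42 added, and incubated 7 h. Cells were washed, lysed in 1% Triton X-100/TBST, and equal protein amounts (BCA) assayed for ATP by luciferase. Recovery was calculated against the Aβ-treated vehicle control. ATP viability comes from samples without Aβ.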

[3] = Cytotoxicity against mouse HT22 cells assessed as cell viability at 5 uM after 24 hrs by MTT assay relative to control; format: cell-based, HT-22; conditions: read-out: Activity
Method in brief: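 HT-22 cells, 5000 per well, seeded one day before the assay. Compound solution added, then cells incubated 24 h at 37 °C. MTT added for 2 h at 37 °C. Formazan dissolved in 10% Triton X-100 in isopropanol with 0.1 M HCl for 1 h at room temperature, then absorbance read. Viability relative to vehicle control, without Aβ.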

[4] = Cytotoxicity against mouse Neuro2a cells assessed as cell viability at 10 uM after 72 hrs by MTT assay relative to control; format: cell-based, N2a; conditions: read-out: Activity
Method in brief: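 Neuro-2a cells grown in EMEM with 10% FBS and penicillin/streptomycin. A 10 mM DMSO stock was diluted 3-fold over 10 doses in DMSO, and 2000 cells were added per well. Incubated 72 h at 37 °C, 5% CO2. MTT added for 4 h, then solubilization/stop solution for 1 h. Absorbance read at 590 nm. Viability is from color intensity, with IC50 fitted to a sigmoidal dose-response curve.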

[5] = Effective permeability of the compound at pH 7.4 at 50 uM after 4 hrs by PAMPA; format: physicochemical; conditions: read-out: Peff
Method in brief: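 BBB-PAMPA (double-sink) setup. 10 mM DMSO stocks were diluted to 50 µM in buffer pH 7.4 as the donor, with brain sink buffer as the acceptor. Incubated 4 h at 26 °C. Donor, acceptor and reference concentrations measured by UV (230–498 nm), and Pe calculated on a double-sink basis.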

[6] = target: Peptidyl-prolyl cis-trans isomerase F, mitochondrial (Mus musculus) (UniProt Q99KR7); assay: Inhibition of Cyclophilin D in mouse HT22 cells assessed as reduction in amyloid beta (1 to 42) induced decrease in cell viability at 5 uM after 24 hrs by MTT assay relative to control; format: cell-based
Method in brief: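 HT-22 cells, 5000 per well, pretreated 10 min with compound, then Aβ1-42 added and incubated 24 h at 37 °C. MTT added for 2 h, then acidified Triton/isopropanol solubilization, and absorbance read at 570 nm. Percent inhibition calculated relative to vehicle control with Aβ.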

[7] = target: Peptidyl-prolyl cis-trans isomerase F, mitochondrial (Mus musculus) (UniProt Q99KR7); assay: Inhibition of cyclophilin D in mouse HT22 cells assessed as reduction in amyloid beta (1 to 42) induced mitochondrial permeability transition pore opening by measuring increase in green to red fluorescence ratio at 5 uM pretreated for 10 mins followed by amyloid beta (1 to 42) stimulation measured at 1 hr interval for 3 hrs by JC-1 dye based fluorescence assay relative to control; format: cell-based; design: scale not given: the % may be the effect or the level left
Method in brief: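 HT-22 cells, 30,000 per well, loaded with JC-1 at 7.5 µM final in phenol red-free Opti-MEM for 1 h 15 min at 37 °C, then PBS-washed. Compound at 5 µM for 10 min at 37 °C, then Aβ1-42 (5 µM solution) added. Red (ex/em 530/580 nm) and green (485/530 nm) fluorescence read hourly for 3 h. Green/red ratio normalized to the Aβ-alone control as 100%.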

[8] = target: Voltage-gated inwardly rectifying potassium channel KCNH2 (Homo sapiens, UniProt Q12809); assay: Displacement of [3H]-Astemizole from human ERG expressed in HEK293 cell membranes measured after 1 hr by microbeta counting method
Method in brief: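 Radioligand binding to membranes (2.5 µg) from HEK-293 cells expressing hERG. Buffer was 50 mM Hepes pH 7.4 with 60 mM KCl, 0.1% BSA and 4 nM [3H]astemizole, incubated 1 h at RT. Samples filtered through PEI-soaked filtermat. Non-specific binding defined with 0.1 µM astemizole. Used 5–6 test concentrations in duplicate, with isotherms from two assays.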

[9] = target: Peptidyl-prolyl cis-trans isomerase F, mitochondrial (Mus musculus) (UniProt Q99KR7); assay: Inhibition of Cyclophilin D in mouse HT22 cells assessed as reduction in amyloid beta (1 to 42) induced reactive oxygen species production at 5 uM after 6 hrs by CMH2DCFDA dye based fluorescence assay relative to control; format: cell-based
Method in brief: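 HT-22 cells, 10,000 per well, treated with compound plus Aβ1-42 in Opti-MEM for 6 h. Cells loaded with CM-H2DCFDA (diluted from 1 mM stock) in HBSS for 30 min at 37 °C, then Hoechst added. Total fluorescence intensity per well taken from high-content imaging. Inhibition expressed as percent of the Aβ-induced signal increase.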

N2a [10] = assay: Induction of reactive oxygen species production in mouse Neuro2a cells assessed as H2O2 level at 10 uM after 6 hrs by ROS-Glo luminescence assay relative to control; format: cell-based
Method in brief: (§3)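 Neuro-2a cells, 2000 per well, given compounds from 10-dose 3-fold serial dilutions of 10 mM DMSO stocks. H2O2 substrate added immediately, then 6 h at 37 °C, 5% CO2. ROS-Glo detection reagent added for 20 min at RT, then luminescence read. H2O2 expressed as fold of untreated, with IC50 fitted from the dose series.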

[11] = target: Peptidyl-prolyl cis-trans isomerase F, mitochondrial (Mus musculus) (UniProt Q99KR7); assay: as §1, with “cell viability” for “assessed as recovery of ATP production”, “5” for “5 uM”; method in brief: as §2
N2a [12] = assay: Inhibition of reactive oxygen species production in mouse Neuro2a cells assessed as decrease in H2O2 levels after 6 hrs by ROS-Glo luminescence assay; format: functional, cell-based; method in brief: as §3

Peptidyl-prolyl cis-trans isomerase F, mitochondrial (Mus musculus), sequence (Q99KR7 whole entry): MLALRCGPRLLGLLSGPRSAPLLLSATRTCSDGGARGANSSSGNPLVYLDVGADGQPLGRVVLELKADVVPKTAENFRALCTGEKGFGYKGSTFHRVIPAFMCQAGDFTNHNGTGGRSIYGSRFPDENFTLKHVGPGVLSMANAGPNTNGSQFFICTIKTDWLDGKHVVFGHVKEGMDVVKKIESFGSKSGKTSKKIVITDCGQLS
Voltage-gated inwardly rectifying potassium channel KCNH2, sequence (Q12809 whole entry): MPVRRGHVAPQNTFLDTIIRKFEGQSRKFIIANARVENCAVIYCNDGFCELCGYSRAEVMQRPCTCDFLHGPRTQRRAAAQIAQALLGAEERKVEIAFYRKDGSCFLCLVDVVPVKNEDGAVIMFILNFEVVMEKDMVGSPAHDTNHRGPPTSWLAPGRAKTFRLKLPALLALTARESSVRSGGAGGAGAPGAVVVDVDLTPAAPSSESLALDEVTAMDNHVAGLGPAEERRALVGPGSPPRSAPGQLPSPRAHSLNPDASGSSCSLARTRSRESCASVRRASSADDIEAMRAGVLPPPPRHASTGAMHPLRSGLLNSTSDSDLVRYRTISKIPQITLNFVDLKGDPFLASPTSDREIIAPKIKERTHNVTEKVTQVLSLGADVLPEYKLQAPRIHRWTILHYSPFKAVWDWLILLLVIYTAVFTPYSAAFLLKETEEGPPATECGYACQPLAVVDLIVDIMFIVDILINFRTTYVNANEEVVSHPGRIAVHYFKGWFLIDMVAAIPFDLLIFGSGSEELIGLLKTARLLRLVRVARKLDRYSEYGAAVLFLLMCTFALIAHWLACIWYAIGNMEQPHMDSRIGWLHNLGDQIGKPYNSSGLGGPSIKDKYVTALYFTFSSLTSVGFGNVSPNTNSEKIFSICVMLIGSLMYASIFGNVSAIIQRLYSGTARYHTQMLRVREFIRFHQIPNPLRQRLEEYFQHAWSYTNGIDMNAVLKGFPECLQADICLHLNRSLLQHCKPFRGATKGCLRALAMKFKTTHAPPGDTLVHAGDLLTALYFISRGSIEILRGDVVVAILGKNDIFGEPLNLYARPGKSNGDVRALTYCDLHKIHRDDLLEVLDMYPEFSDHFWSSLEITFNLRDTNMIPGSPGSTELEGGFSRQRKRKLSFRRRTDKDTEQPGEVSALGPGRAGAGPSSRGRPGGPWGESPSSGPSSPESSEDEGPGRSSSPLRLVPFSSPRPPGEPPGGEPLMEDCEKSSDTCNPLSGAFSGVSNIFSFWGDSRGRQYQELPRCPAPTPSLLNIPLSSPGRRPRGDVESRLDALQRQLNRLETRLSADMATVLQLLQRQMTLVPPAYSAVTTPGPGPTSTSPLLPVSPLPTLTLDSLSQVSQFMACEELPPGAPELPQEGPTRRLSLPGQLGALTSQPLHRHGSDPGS

Structure (SMILES) | Activity [2] | viability at 72 h, 10 µM [4] | Activity [7] | fold change (FC) (N2a [10]) | Activity [11] | IC50 (N2a [12]) | other results
O=C(NCCN1CCNCC1)Nc1ncccc1OCc1ccccc1 | 87% | 102% | 16% | 0.97 | 78% | > 10 µM | IC50 (N2a [1]): > 10 µM; viability at 24 h, 5 µM [3]: 133%; Papp at 4 h, 50 µM [5]: 20.6 ×10⁻⁶ cm/s; inhibition [6]: 81%; IC50 [8]: > 28.7 µM; inhibition [9]: 97%
CC(C)(C)NC(=O)Nc1ncccc1OCc1ccccc1 | 72% | 106% | 23% | 0.92 | 103% | > 10 µM | IC50 (N2a [1]): > 10 µM; viability at 24 h, 5 µM [3]: 92%; Papp at 4 h, 50 µM [5]: 45.1 ×10⁻⁶ cm/s; inhibition [6]: 11%; inhibition [9]: 95%
O=C(Nc1ncccc1OCc1cccc(Cl)c1)NC1CCCCCC1 | – | – | 46% | – | – | – | –
CC(C)(C)CC(C)(C)NC(=O)Nc1ncccc1OCc1ccccc1Cl | – | – | 21% | – | – | – | –
CC(=O)[C@H]1CC[C@H]2[C@@H]3CCC4=CC(=O)CC[C@]4(C)[C@H]3CC[C@]12C [PROGESTERONE] | – | – | – | – | – | – | Papp at 4 h, 50 µM [5]: 48.8 ×10⁻⁶ cm/s
CC(C)(C)NC(=O)Nc1ncccc1OCc1ccc(Cl)cc1 | 13% | 93.1% | 35% | 0.91 | 104% | > 10 µM | IC50 (N2a [1]): > 10 µM
O=C(NCCCl)Nc1ncccc1OCc1cccc(Cl)c1 | – | – | 73% | – | – | – | –
O=C(Nc1ncccc1OCc1cccc(F)c1)NC1CCCCCC1 | – | – | 91% | – | – | – | –
CCNC(=O)Nc1ncccc1OCc1ccccc1Cl | – | – | 49% | – | – | – | –
CCNC(=O)Nc1ncccc1OCc1ccc(F)cc1 | – | – | 127% | – | – | – | –
CC(C)(C)CC(C)(C)NC(=O)Nc1ncccc1OCc1cccc(F)c1 | -140% | 101% | 31% | 1.02 | 30% | > 10 µM | IC50 (N2a [1]): > 10 µM
O=C(NCCN1CCNCC1)Nc1ncccc1OCc1cccc(Cl)c1 | – | – | 48% | – | – | – | –
NC(=O)CN1CCCC1=O | 127% | – | – | – | 88% | – | viability at 24 h, 5 µM [3]: 132%; inhibition [6]: 29%; inhibition [9]: 129%
CC(C)(C)CC(C)(C)NC(=O)Nc1ncccc1OCc1cccc(Cl)c1 | – | – | 50% | – | – | – | –
CC1=CC(=O)c2ccccc2C1=O [MENADIONE] | – | – | – | 6.94 | – | 2.69 µM | –
O=C(Nc1ncccc1OCc1ccc(Cl)cc1)NC1CCCCCC1 | 47% | 85.2% | 19% | 1.15 | 105% | > 10 µM | IC50 (N2a [1]): > 10 µM
O=C(Nc1ncccc1OCc1ccccc1)NC1CCCCCC1 | – | – | 130% | – | – | – | –
Cn1c(=O)c2[nH]cnc2n(C)c1=O.O [THEOPHYLLINE] | – | – | – | – | – | – | Papp at 4 h, 50 µM [5]: 0.29 ×10⁻⁶ cm/s
CC(C)(C)NC(=O)Nc1ncccc1OCc1cccc(F)c1 | 45% | 95.8% | 44% | 0.94 | 129% | > 10 µM | IC50 (N2a [1]): > 10 µM
CC(C)(C)NC(=O)Nc1ncccc1OCc1ccc(F)cc1 | – | – | 49% | – | – | – | –
O=C(NCCCl)Nc1ncccc1OCc1ccc(Cl)cc1 | – | – | 131% | – | – | – | –
CN[C@@H]1C[C@H]2O[C@@](C)([C@@H]1OC)n1c3ccccc3c3c4c(c5c6ccccc6n2c5c31)C(=O)NC4 [STAUROSPORINE] | – | 1.3% | – | – | – | – | –
CCNC(=O)Nc1ncccc1OCc1ccc(Cl)cc1 | – | – | 94% | – | – | – | –
O=C(NCCCl)Nc1ncccc1OCc1ccccc1 | – | – | 169% | – | – | – | –
O=C(Nc1ncccc1OCc1ccc(F)cc1)NC1CCCCCC1 | 40% | 93.2% | 28% | 0.91 | 99% | > 10 µM | IC50 (N2a [1]): > 10 µM
O=C(Nc1ncccc1OCc1ccccc1Cl)NC1CCCCCC1 | – | – | 41% | – | – | – | –
CC(C)(C)NC(=O)Nc1ncccc1OCc1cccc(Cl)c1 | – | – | 176% | – | – | – | –
CCNC(=O)Nc1ncccc1OCc1cccc(F)c1 | 41% | 96.6% | 14% | 1.14 | 102% | > 10 µM | IC50 (N2a [1]): > 10 µM
O=C(NCCCl)Nc1ncccc1OCc1ccccc1Cl | – | – | 41% | – | – | – | –
O=C(NCCCl)Nc1ncccc1OCc1ccc(F)cc1 | – | – | 64% | – | – | – | –

From ChEMBL document CHEMBL4004826, “Discovery of 1-(3-(benzyloxy)pyridin-2-yl)-3-(2-(piperazin-1-yl)ethyl)urea: A new modulator for amyloid beta-induced mitochondrial dysfunction” (Eur J Med Chem, 2017)
